In brackets after ≈: the same amount, converted by molar mass.
Experiments:
[1] = Plasma concentration in cynomolgus monkey at 5 mg/kg, po measured after 2 hrs of administration; format: ADME, organism-based, Macaca fascicularis
Procedure, shortened: (§1)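 Cynomolgus monkeys (n=2) dosed orally. Blood and brain collected 2 h after dosing. Plasma (ng/mL) and striatum (ng/g) concentrations measured and the striatum/plasma ratio taken per animal and as the mean. Brain free concentration derived using protein binding ratio.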

[2] = Ratio of drug level in cynomolgus monkey striatum to plasma at 5 mg/kg, po measured after 2 hrs of administration
[3] = Drug uptake in cynomolgus monkey striatum at 5 mg/kg, po measured after 2 hrs of administration; format: ADME, organism-based, Macaca fascicularis; conditions: read-out: Drug uptake; procedure, shortened: as §1
[4] = Metabolic stability in human liver microsomes assessed as intrinsic clearance incubated for 30 mins in presence of NADPH measured per mg protein; format: ADME, Microsome; conditions: for microsomal CLint: liver microsomes, read-out: CLH
Procedure, shortened: (§2)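 Compound incubated with human or rat hepatic microsomes plus NADPH at 37 °C for 30 min. Intrinsic clearance expressed as μL/min/mg protein.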

[5] = Solubility of the compound at pH 7.4; format: physicochemical; conditions: buffer
[6] = Plasma concentration in mouse at 10 mg/kg, po; format: ADME, organism-based; conditions: in vivo
Procedure, shortened: (§3)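 Mouse PK after a single oral dose (2 mg/kg; 10 mg/kg where marked). Plasma concentration given in ng/mL and brain concentration in ng/g tissue. Brain/plasma ratio computed from these. Values given as mean ± spread.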

[7] = Ratio of drug concentration in brain to plasma in mouse at 10 mg/kg, po; format: ADME, organism-based; conditions: read-out: BPR; procedure, shortened: as §3
[8] = Glutathione reactivity assessed as dansylatedGSH-compound conjugate formation in presence of human liver microsomes by fluorescence detector based HPLC analysis; format: physicochemical
Procedure, shortened: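 Reactive metabolite trapping: compound incubated with dansylated glutathione and human liver microsomes. dGSH-conjugate quantified by HPLC with fluorescence detection and reported in μmol/L.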

[9] = Half life in mouse; format: ADME, organism-based; conditions: in vivo
[10] = Solubility of the compound at pH 1.2; format: physicochemical; conditions: buffer
[11] = Drug concentration in mouse brain at 10 mg/kg, po measured per gm of tissue; format: ADME, organism-based; conditions: in vivo; procedure, shortened: as §3
[12] = Metabolic stability in rat liver microsomes assessed as intrinsic clearance incubated for 30 mins in presence of NADPH measured per mg protein; format: ADME, Microsome; conditions: for microsomal CLint: liver microsomes, read-out: CLH; for CLH: microsomes, 0.5 h; procedure, shortened: as §2
[13] = Clearance in mouse; format: ADME, organism-based; conditions: in vivo
[14] = Drug concentration in mouse brain at 2 mg/kg, po measured per gm of tissue; format: ADME, organism-based; conditions: in vivo; procedure, shortened: as §3
[15] = Plasma concentration in mouse at 2 mg/kg, po; format: ADME, organism-based; conditions: in vivo; procedure, shortened: as §3
[16] = Ratio of drug concentration in brain to plasma in mouse at 2 mg/kg, po; format: ADME, organism-based; conditions: read-out: BPR; procedure, shortened: as §3

O=C(O)c1cc(-c2ccc(Cl)c(OC3CC3)c2)ncn1 showed a concentration at 2 h [1] of 15600 ng/mL, a Kp at 2 h [2] of 0.004 and a concentration at 2 h [3] of 64.8 ng/g.
Compound Cc1ccc(S(=O)(=O)Nc2ccc(-c3ccccc3N3CCCCC3)nn2)cc1 has a microsomal CLint [4] of 1.07 µL/min/mg, a solubility [5] of less than 1 µg/mL and a Cp [6] of 808 ng/mL. It also gave a Kp [7] of 0.28, a Drug metabolism [8] of 0.000852 µmol/mL and a half-life [9] of 18 min. The solubility [10] was 163 µg/mL (≈ 399 µM), the Ct [11] was 230 ng/g and the microsomal CLint [12] was 0.395 µL/min/mg. For the same compound, the clearance [13] was 67 mL/min/kg.
Compound COCCCS(=O)(=O)Nc1ccc(-c2cc(F)ccc2N2CCCCC2)nn1 has a CLH ([4]; microsomes, 0.5 h) of 0.026 µL/min/mg, a Drug metabolism [8] of 0 µmol/mL and a CLH [12] of 0.045 µL/min/mg.
For Cc1ccc(S(=O)(=O)Nc2ccc(-c3c(F)cccc3N3CCCCC3)nn2)cc1, the Ct [14] was 79 ng/g, the microsomal CLint [4] was 0.478 µL/min/mg and the Drug metabolism [8] was 0.000637 µmol/mL. For the same compound, the Cp [15] was 284 ng/mL, the Kp [16] was 0.28 and the microsomal CLint [12] was 0.339 µL/min/mg.
Work on CCS(=O)(=O)Nc1ccc(-c2cc(F)ccc2N2CCCCC2)nn1 yielded a microsomal CLint [4] of 0.156 µL/min/mg, a Drug metabolism [8] of 0 µmol/mL and a microsomal CLint [12] of less than 0.05 µL/min/mg.
Cc1ccc(S(=O)(=O)Nc2ccc(-c3cccc(F)c3N3CCCCC3)nn2)cc1 showed a microsomal CLint [4] of 0.178 µL/min/mg, a Drug metabolism [8] of 0.000146 µmol/mL and a microsomal CLint [12] of 0.518 µL/min/mg.
For O=S(=O)(CC(F)(F)F)Nc1ccc(-c2cc(F)ccc2N2CCCCC2)nn1, the microsomal CLint [4] was 0.569 µL/min/mg, the Drug metabolism [8] was 0 µmol/mL and the microsomal CLint [12] was 0.265 µL/min/mg.
With COCCS(=O)(=O)Nc1ccc(-c2cc(F)ccc2N2CCCCC2)nn1 the microsomal CLint [4] was 0.179 µL/min/mg, the Drug metabolism [8] was 0 µmol/mL and the CLH [12] was 0.05 µL/min/mg.
Work on O=S(=O)(CC1CCCC1)Nc1ccc(-c2cc(F)ccc2N2CCCCC2)nn1 yielded a microsomal CLint [4] of 0.703 µL/min/mg, a Drug metabolism [8] of 0.00049 µmol/mL and a microsomal CLint [12] of 1.6 µL/min/mg.
Work on O=S(=O)(CC1CCCCO1)Nc1ccc(-c2cc(F)ccc2N2CCCCC2)nn1 (stereo unspecified) yielded a microsomal CLint [4] of 0.139 µL/min/mg, a Drug metabolism [8] of 0 µmol/mL and a microsomal CLint [12] of 0.435 µL/min/mg.
CCCS(=O)(=O)Nc1ccc(-c2cc(F)ccc2N2CCCCC2)nn1 showed a microsomal CLint [4] of 0.179 µL/min/mg, a Drug metabolism [8] of 0 µmol/mL and a microsomal CLint [12] of 0.168 µL/min/mg.
Compound CC(C)CS(=O)(=O)Nc1ccc(-c2cc(F)ccc2N2CCCCC2)nn1 has a microsomal CLint [4] of 0.375 µL/min/mg, a Drug metabolism [8] of 0.00011 µmol/mL and a microsomal CLint [12] of 0.483 µL/min/mg.

— ChEMBL document CHEMBL4834453, “Discovery of N-(6-(5-fluoro-2-(piperidin-1-yl)phenyl)pyridazin-3-yl)-1-(tetrahydro-2H-pyran-4-yl)methanesulfonamide as a brain-permeable and metabolically stable kynurenine monooxygenase inhibitor” (Bioorg Med Chem Lett, 2021)
